Sampled rows, rich in hits. Any-hit rate of the full collection: about 3.5%.
MrgX1 antagonist – blocks BAM8-22 activation of human MrgX1 receptor. 310,000 tested, 1.3% active. MRGX1-HEK293 calcium flux, Fluo-4, BAM8-22 antagonism; active compounds read low. Q96LB2. B-score at 10 µM;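 active means calcium-response B-score plate-corrected more than 3 library SD below zero, starting fluorescence within 5 deviations, no agonist response on first addition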;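 further: peak minus trough fluorescence over baseline after final BAM8-22 challenge near maximal dose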
Target sequence (Q96LB2 whole entry, looked up): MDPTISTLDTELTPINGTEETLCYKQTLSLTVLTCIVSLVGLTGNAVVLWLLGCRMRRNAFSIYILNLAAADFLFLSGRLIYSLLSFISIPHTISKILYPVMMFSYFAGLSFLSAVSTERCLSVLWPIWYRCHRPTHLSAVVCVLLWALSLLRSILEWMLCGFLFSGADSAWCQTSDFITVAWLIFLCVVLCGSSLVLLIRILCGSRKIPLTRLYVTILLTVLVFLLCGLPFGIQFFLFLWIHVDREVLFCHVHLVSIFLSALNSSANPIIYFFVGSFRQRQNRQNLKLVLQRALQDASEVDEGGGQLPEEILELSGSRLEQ
RGS4 block – human RGS4 inhibition; P49798; HEK293 M3R/RGS4 inducible, Fluo-4 calcium flux; active compounds read high; triggered by carbachol at its EC20; B-score at 10 µM; 310,000 tested, 0.45% active; AID 463165;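 active means B-score, a plate-corrected calcium signal, over three deviations above library mean, with baseline fluorescence within five deviations of library mean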;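 further: RGS4 expression induced by doxycycline in cells with stable M3 receptor; B-score is computed from the integrated fluorescence ratio over baseline after carbachol; higher B-score means a larger calcium signal and so more RGS4 inhibition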
Target sequence (P49798 whole entry, looked up): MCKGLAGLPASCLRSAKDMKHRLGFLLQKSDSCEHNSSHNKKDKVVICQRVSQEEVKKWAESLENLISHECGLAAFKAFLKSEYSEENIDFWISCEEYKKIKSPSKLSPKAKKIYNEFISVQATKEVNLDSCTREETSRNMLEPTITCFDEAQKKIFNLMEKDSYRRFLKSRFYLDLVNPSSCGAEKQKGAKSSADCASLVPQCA
MrgX1 PAM – human MrgX1 positive allosteric modulation, primary screen; Q96LB2; MrgX1-HEK293, Fluo-4 calcium flux, FDSS; active compounds read high; B-score at 10 µM; 310,000 tested, 0.63% active;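 active means plate-corrected calcium response at least 3 library SD above typical, normal starting fluorescence, not activating the receptor alone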;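 further: compound read alongside a low EC10 to EC30 dose of BAM8-22 agonist; peak minus trough fluorescence over baseline measured at the second addition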
RGS4 act – RGS4 potentiation or activation; HEK293 M3R/inducible RGS4, carbachol calcium flux Fluo4; active compounds read low; 310,000 tested, 0.92% active; B-score at 10 µM;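 active means B-score of the integrated calcium signal more than 4 SD below the library mean, with starting fluorescence not abnormally high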;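 further: negative B-score means reduced calcium response which marks RGS4 activation or potentiation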
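Assay system: Inducible-RGS4 HEK293 cells carrying M3 receptor | Schedule: Compound preincubation 20 min at room temperature before agonist | Signal: Kinetic calcium fluorescence imaging with Fluo4-AM dye, 2 µM | Read-out basis: B score from integrated fluorescence ratio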
MrgX1 ag – activates human MrgX1 receptor signaling. Q96LB2. MrgX1-HEK293 cells, Fluo-4 calcium fluorescence, agonist mode; active compounds read high. B-score at 10 µM. 310,000 tested, 0.44% active. AID 588627;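 active means calcium response B-score plate-corrected fluorescence ratio at least 3 library SD, with starting fluorescence B-score inside 5 SD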
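Test system: HEK293 cells stably expressing human MrgX1 receptor; amount: 15,000 cells per well; doses: compound delivered in addition one of three; times: overnight plating before 1 h dye loading; detection: Fluo-4 NW calcium-flux fluorescence, kinetic read; read-out basis: B-scored fluorescence response ratio; controls: positive and negative controls per plate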
MrgX1 antag conf – reconfirmed antagonist of human MrgX1 receptor signaling; shares compounds with MrgX1 antagonist; 2,300 tested, 19% active; AID 602420; remaining BAM8-22 calcium response % of control (active compounds read low), % at 10 µM; MrgX1-HEK293, BAM8-22 calcium flux, Fluo-4; active compounds read low;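 active means remaining agonist calcium response no higher than 100% minus 3 SD of agonist-only control wells, with starting fluorescence near control levels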;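 further: agonist BAM8-22 given at a near maximal EC90 to ECmax level; peak minus minimum fluorescence divided by baseline after agonist addition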
HEK293 Ca flux – MrgX1 antagonist counter-screen hit in parental HEK293 cells | shares compounds with MrgX1 antagonist | Fluo-4 calcium fluorescence, FDSS | fluorescence ratio F(max-min)/F0 at 10 µM | 4,000 tested, 2% active | AID 624111;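 active means duplicate-averaged calcium fluorescence ratio at least three times the standard deviation of buffer wells, a nonspecific response in parental cells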
HEK293 Ca counter – activity in parental HEK293 cells without MrgX1 | shares compounds with MrgX1 antagonist | parental HEK293 calcium flux, Fluo-4 fluorescence ratio; active compounds read high | fluorescence ratio F(max-min)/F0 at 10 µM | 4,000 tested, 0.4% active | AID 624114;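 active means calcium fluorescence ratio, averaged over duplicates, at least 3 SD of the buffer-well ratio, meaning a nonspecific response in receptor-free cells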;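 further: untransfected parental HEK293 lacking MrgX1 used as counterscreen for MrgX1 allosteric activators; fluorescence change taken during the second addition on a kinetic imager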
HEK293 Ca cntr2 – activity in parental HEK293 cells lacking MrgX1 receptor; shares compounds with MrgX1 antagonist; Fluo-4 calcium fluorescence (FDSS); active compounds read high; fluorescence ratio F(max-min)/F0 at 10 µM; 4,000 tested, 8.7% active;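 active means calcium fluorescence ratio at least three times the spread of buffer wells, meaning a non-specific response in parental cells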
A number is an active result; n = inactive; x = no result shown.

SMILES	MrgX1 antagonist	RGS4 block	MrgX1 PAM	RGS4 act	MrgX1 ag	MrgX1 antag conf	HEK293 Ca flux	HEK293 Ca counter	HEK293 Ca cntr2
CC1=Nc2ccc3ccccc3c2C1(C)C	-5.8	n	n	n	n	n	n	n	n
CC(=O)c1ccc(C(=O)N2CCc3c([nH]c4ccccc34)C2c2cccc(C)n2)s1 (stereo unspecified)	n	n	n	n	n	x	x	x	x
COc1cc(O)c2c(c1)OC(C)(C)CC2=O	-10	n	n	n	n	n	n	n	n
CCn1ccc(C(=O)Nc2ncc(C)s2)n1	-5.4	n	n	n	n	n	n	n	n
O=C(COc1coc(CN2CCc3ccccc32)cc1=O)Nc1ccccc1	n	n	n	n	n	x	x	x	x
O=C(Nc1ccccc1C(=O)N1CCCC1)C1CCN(c2ncccn2)CC1	-7.2	n	n	n	n	n	n	n	n
Cc1ccc(C)c(N2CCN(C(=O)C3CCN(c4nc(C)cc(C)n4)CC3)CC2)c1	n	n	n	n	n	x	x	x	x
O=C(COC(=O)COc1ccccc1)NCCc1ccccc1	-5.2	n	n	n	n	n	n	n	n
O=c1cc(N2CCCCC2)nc2n1CCCS2	-5.41	n	n	n	n	n	n	n	n
COC(=O)c1ccccc1NC(=O)C1CCCC1	n	n	n	n	n	x	x	x	x
COc1ccc(-c2cc(C(F)(F)F)n3ncc(C(=O)NCc4ccco4)c3n2)cc1	n	n	n	n	n	x	x	x	x
Cc1nn(C)cc1CNC(=O)c1cnn2c(C(F)F)cc(C3CC3)nc12	-4.7	n	n	n	n	n	n	n	n
CC1CCc2sc(C(=O)OCC(=O)NCc3ccc(F)cc3)cc2C1 (stereo unspecified)	-21	n	n	n	n	n	n	n	n
Cc1cc(NC(=O)CN2C(=O)NC(C)(c3ccc(Cl)cc3)C2=O)no1 (stereo unspecified)	n	n	n	n	n	x	x	x	x
CCC1(c2ccc(F)cc2)NC(=O)N(CC(=O)c2cc(C)n(C3CC3)c2C)C1=O (stereo unspecified)	-6.3	n	n	n	n	n	n	n	51
O=C(NCCCN1CCCC1)c1cc2c(Cl)nc3ccccc3c2s1	-7.7	n	n	n	n	n	n	n	n
O=C(NCCCn1ccnc1)c1cc(S(=O)(=O)N2CCOCC2)c(Cl)cc1Cl	-5.1	n	n	n	n	n	n	n	n
Cn1c(O)c(N=NC(=O)Cn2ccc(C(F)(F)F)n2)c2ccccc21	-6.3	n	n	n	n	n	n	n	n
O=C(O)CCNc1ccc(NCCC(=O)O)c2c1C(=O)c1ccccc1C2=O	-4.7	n	n	n	n	n	n	n	n
COc1ccc(NC(=O)CN(C)C(=O)c2ccc(NS(=O)(=O)c3cccc([N+](=O)[O-])c3)cc2)cc1	n	n	n	n	n	x	x	x	x
Cc1ccn2c(=O)nc(SCC(=O)N3N=C(c4cccs4)CC3c3ccc(F)cc3)nc2c1 (stereo unspecified)	n	n	n	n	n	x	x	x	x
CCOC(=O)C1CCCN(C(=O)CCc2ccccc2)C1 (stereo unspecified)	-6.1	n	n	n	n	n	n	n	n
CCOC(=O)C1CCN(C(=O)/C=C/c2ccc3c(c2)OCO3)CC1	n	n	n	n	n	x	x	x	x
CCOC(=O)c1ccccc1NC(=O)N1CCn2c(C)ccc2C1CC (stereo unspecified)	n	n	n	n	n	x	x	x	x
COc1ccc(CCNC(=O)c2ccc(OC)c(OC)c2)cc1OC	-6.76	n	n	n	n	n	n	n	n
SMILES	MrgX1 antagonist	RGS4 block	MrgX1 PAM	RGS4 act	MrgX1 ag	MrgX1 antag conf	HEK293 Ca flux	HEK293 Ca counter	HEK293 Ca cntr2
COc1cccc(C(=O)Nc2cccc(C(=O)NCC(C)C)c2)c1	-6.5	n	n	n	n	n	n	n	n
Cc1nc2c(ccc3nc(NC(=O)c4ccc5c(c4)OCCO5)sc32)s1	-10	n	n	n	n	79%	n	n	n
Cc1cc(C)c2cc3c(ccn3C3OC[C@H](O)[C@H](O)[C@H]3O)cc2n1 (stereo partly specified)	-6.4	n	n	n	n	n	n	n	n
CN1CCN(C(=O)c2cnn(-c3ccccc3)c2NC(=O)c2cccs2)CC1	-5.9	n	n	n	n	n	n	n	n
CN(CC(=O)Nc1c(Cl)cccc1Cl)C(=O)c1cc(-c2cccs2)nn1-c1ccccc1	n	n	n	n	n	x	x	x	x
COC(=O)Cn1cnc2c(cnn2-c2ccc(C)cc2)c1=O	n	n	n	n	n	x	x	x	x
Cc1c(C(=O)NCc2cccnc2)oc2ccc(S(=O)(=O)N3CCC4(CC3)OCCO4)cc12	n	n	n	n	n	x	x	x	x
Cc1ccc(C)c(OC2=NS(=O)(=O)c3ccccc32)c1	-4.8	n	n	n	n	n	n	n	n
COc1ccc(NCc2cccnc2)cc1	n	n	n	n	n	x	x	x	x
CCOc1ccc(NC(=S)Nc2ccccc2C2(C)CC2)cc1	n	n	n	n	n	x	x	x	x
O=C(CC1CCCCC1)NC1CCCC1	n	n	n	n	n	x	x	x	x
CC(C)Sc1cc(N2CCCC2)nc(-c2ccccc2Cl)n1	n	n	n	n	n	x	x	x	x
O=C(C1CCC(CNc2c(N3CCCCC3)c(=O)c2=O)CC1)N1CCN(c2ccccn2)CC1 (stereo unspecified)	n	n	n	n	n	x	x	x	x
O=C(c1cccc(S(=O)(=O)Nc2ccc(Br)cc2)c1)N1CCCC1	n	n	n	n	n	x	x	x	x
COc1ccc(OC)c(N2C(=O)CC(Cc3ccc(Cl)cc3)C2=O)c1 (stereo unspecified)	-4.5	n	n	n	n	n	n	n	n
Cc1cc(=O)n2c3ccccc3n(CC(O)CN3CCCC3)c2c1C#N (stereo unspecified)	-5.3	n	n	n	n	n	n	n	n
O=C(Nc1cccc2c1CCCC2)c1ccncc1	-8.5	n	n	n	n	n	n	n	n
CCn1c(/C=C/c2ccc(O)c(O)c2)nc2ccccc2c1=O	-4.7	n	n	n	n	n	n	n	n
Brc1ccc(OCCCCN2CCCCC2)cc1	n	n	n	n	n	x	x	x	x
Cc1ccc(Cl)cc1S(=O)(=O)N1CCC(C(=O)NC2CCN(Cc3ccccc3)CC2)CC1	n	n	n	n	n	x	x	x	x
Cn1cnnc1SCCC(=O)Nc1ccc(Cl)cc1	-5.82	n	n	n	n	n	n	n	n

Screening data from PubChem BioAssay.
